# Active and inactive are the calls of the source. No cut-off for these calls is given here.
# Key:
# [1] = system: Human immunodeficiency virus 1; assay: Antiviral activity against HIV1 3B infected in MT4 cells by MTT; assay type: functional, organism-based; details: Human immunodeficiency virus 1, 3B
# Summary of the method: (§1)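 MT-4 cells at 1 × 10^5 cells/mL were infected at MOI 0.02 with virus stocks pre-titrated in MT-4 cells (CCID50) and immediately plated onto serial compound dilutions. Compound stocks were 50 mM in DMSO. Viable cells were counted by MTT after 4 days at 37 °C. EC50 is the concentration giving 50% protection from viral cytopathicity, as the mean of ≥2 separate experiments.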
# [2] = system: Human immunodeficiency virus 2; assay: Antiviral activity against HIV2 ROD infected in MT4 cells by MTT; assay type: functional, organism-based; details: Human immunodeficiency virus 2, ROD; summary of the method: as §1
# [3] = Cytotoxicity against human MT4 cells; assay type: cell-based
# Summary of the method: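 Uninfected MT-4 cells were run in parallel with the antiviral plates: serial compound concentrations from 50 mM DMSO stocks, 4 days at 37 °C, viability by MTT. CC50 is the concentration cutting viability by 50%, as the mean of ≥2 separate experiments.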
# [4] = Selectivity index, ratio of CC50 for human MT4 cells to EC50 for HIV1 3B; assay type: functional
# [5] = system: Human immunodeficiency virus 1; assay: Antiviral activity against HIV1 RES056 infected in MT4 cells by MTT; assay type: functional, organism-based; details: Human immunodeficiency virus 1, RES056, MT4; summary of the method: as §1
# MT4 = assay: Selectivity index, ratio of CC50 for human MT4 cells to EC50 for HIV1 RES056
# [6] = as above
SMILES,EC50 [1],EC50 [2],CC50 [3],Ratio CC50/EC50 [4],EC50 [5],Activity (MT4),Ratio CC50/EC50 [6]
COc1ccc(C(=O)CSc2nc(Cc3cccc(Br)c3)c(C)c(=O)[nH]2)cc1,890 nM,203 µM,≥ 196 µM,>=220,,,
COc1ccc(C(=O)CSc2nc(Cc3cc(C)cc(C)c3)c(C)c(=O)[nH]2)cc1,54 nM,60.6 µM,> 308 µM,>5704,> 308 µM,inactive,
CCc1c(Cc2cc(C(F)(F)F)cc(C(F)(F)F)c2)nc(SCC(=O)c2ccc(OC)cc2)[nH]c1=O,790 nM,> 236 µM,> 236 µM,>299,,,
COc1ccc(C(=O)CSc2nc(Cc3cc(C(F)(F)F)cc(C(F)(F)F)c3)c(C)c(=O)[nH]2)cc1,46100 nM,> 242 µM,> 242 µM,>5,,,
COc1ccc(C(=O)CSc2nc(Cc3c(Cl)cccc3Cl)c(C)c(=O)[nH]2)cc1,44 nM,> 278 µM,> 278 µM,>6318,,,
CCc1c(C(c2ccccc2)c2ccccc2)nc(SCC(=O)c2ccc(OC)cc2)[nH]c1=O,3490 nM,> 266 µM,> 266 µM,>76,,,
CCc1c(Cc2cc(C)cc(C)c2)nc(SCC(=O)c2ccccc2)[nH]c1=O,10 nM,154 µM,> 318 µM,>31800,19.8 µM,,>16
CC(C)Nc1cccnc1N1CCN(C(=O)c2cc3cc(NS(C)(=O)=O)ccc3[nH]2)CC1 [DELAVIRDINE],72 nM,,> 3.62 µM,>50,> 3.62 µM,,
Cc1c(Cc2cccc3ccccc23)nc(SCC(=O)c2ccccc2)[nH]c1=O,220 nM,≥ 42.2 µM,≥ 305 µM,>=1386,,,
CCc1c(Cc2cccc(Br)c2)nc(SCC(=O)c2ccc(OC)cc2)[nH]c1=O,160 nM,> 142 µM,142 µM,887,,,
COc1ccc(C(=O)CSc2nc(Cc3ccccc3Br)c(C)c(=O)[nH]2)cc1,630 nM,> 272 µM,> 272 µM,>432,,,
CCc1c(Cc2cc(C)cc(C)c2)nc(SCC(=O)c2ccc(OC)cc2)[nH]c1=O,18 nM,52.8 µM,≥ 239 µM,>=13278,> 239 µM,,
CCc1c(Cc2ccc(Br)cc2)nc(SCC(=O)c2ccc(OC)cc2)[nH]c1=O,7940 nM,> 264 µM,> 264 µM,>33,,,
CCc1c(Cc2ccc(-c3ccccc3)cc2)nc(SCC(=O)c2ccc(OC)cc2)[nH]c1=O,> 266000 nM,> 266 µM,> 266 µM,,,,
COc1ccc(C(=O)CSc2nc(Cc3ccc(Br)cc3)c(C)c(=O)[nH]2)cc1,8970 nM,≥ 226 µM,> 272 µM,>30,,,
COc1ccc(C(=O)CSc2nc(Cc3cccc(O)c3)c(C)c(=O)[nH]2)cc1,4440 nM,> 59 µM,70 µM,16,,,
CCc1c(Cc2ccccc2Br)nc(SCC(=O)c2ccc(OC)cc2)[nH]c1=O,40 nM,> 187 µM,187 µM,4675,,,
"O=C1Nc2ccc(Cl)cc2C(C#CC2CC2)(C(F)(F)F)O1 (single isomer, unassigned) [EFAVIRENZ]",,,> 6.34 µM,,,,
Cc1cn([C@H]2C[C@H](N=[N+]=[N-])[C@@H](CO)O2)c(=O)[nH]c1=O [ZIDOVUDINE],5 nM,,> 93.5 µM,>17990,0.006 µM,,>15592
COc1ccc(C(=O)CSc2nc(C(c3ccccc3)c3ccccc3)c(C)c(=O)[nH]2)cc1,1380 nM,> 274 µM,> 274 µM,>199,,,

# Reference: ChEMBL document CHEMBL1144854, “Synthesis and biological evaluation of novel 6-substituted 5-alkyl-2-(arylcarbonylmethylthio)pyrimidin-4(3H)-ones as potent non-nucleoside HIV-1 reverse transcriptase inhibitors” (Bioorg Med Chem, 2008)
